T cruzi intra: inhibitors of intracellular Trypanosoma cruzi, primary screen, cell-based, plate reader, single point, set 2; intracellular Trypanosoma cruzi in host cells; activity score (inhibition), % at 5.01 µM; hit rate 4.9% among 22,000; in the data active means activity score above about 55%; inconclusive means no clear call, values can overlap the other calls;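 further: parasites and compound incubated about four days before reading; 0% = median of neutral control wells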
A1 apoptosis 2: A1 inhibitors via caspase activation, primary screen, cell-based, luminescence, HTS, two replicates; MEF A1-2A-BIM cells, caspase-Glo luminescence, 3 h; percent of clofoctol response, DMSO zero; AID 2465, 2010; caspase activation, % (test concentration not listed); 24,000 tested, under 10 active; in the data active means caspase activation above about 5.9%; inconclusive means no clear call, values can overlap the other calls; inactive means below about 2.2%
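Material: A1-2A-BIM-expressing MEF cells. Buffer or medium: RPMI-1640 plus 10% FBS. Incubation: cells settled overnight, compound exposure 3 h at 37 °C, 5% CO2. Signal: Caspase-Glo 3/7 luminescence, 1 h at room temperature.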
INS-1E rescue: protection of INS-1E cells from cytokine death, primary screen, ATP luminescence, single point | hit rate 0.1% among 20,000 | INS-1E cytokine-induced death, 48 h; normalised: neutral wells 0, positive control 100 | protection from cytokine-induced ATP loss, % at 10 µM | AID 488910, 2010;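 active means mean replicate protection from cytokine-induced ATP loss at least 50% and at least 75% of replicates each reaching 50%; inconclusive means meets only one of the two criteria, mean or replicate share; inactive means fails both the mean and replicate share criteria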
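Assay system – rat INS-1E insulinoma cell line · Quantity – 8000 cells per well · Buffer or medium – RPMI without phenol red, 5% FBS · Schedule – 48 h co-treatment, 10 min post-lysis read · Technique – luminescent ATP assay (CellTiter-Glo)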
* = called active by the depositor; ? = inconclusive; nt = no result shown. This excerpt belongs to a sample that is enriched for hits.

SMILES	T cruzi intra	A1 apoptosis 2	INS-1E rescue
O=C(NO)c1cccc(C(=O)N/N=C/c2ccc(OCCO)cc2)c1	-11	nt	3
Cc1noc(C)c1S(=O)(=O)Nc1ccc2c(c1)CC(=O)N([C@@H](C)CO)C[C@H](C)[C@H](CN(C)Cc1ccc(C(F)(F)F)cc1)O2	41	nt	2
C[C@H](CO)N1C[C@H](C)[C@H](CN(C)S(C)(=O)=O)Oc2ncc(C#Cc3ccc(F)cc3)cc2C1=O	10	nt	nt
C[C@H]1CN([C@@H](C)CO)C(=O)Cc2cc(NS(=O)(=O)c3ccc(Cl)cc3)ccc2O[C@@H]1CN(C)Cc1ccc(-c2ccccc2)cc1	61*	nt	3
C[C@H]1CN([C@@H](C)CO)C(=O)c2cc(NS(=O)(=O)c3ccccc3)ccc2O[C@@H]1CN(C)Cc1ccc(Cl)c(Cl)c1	62*	nt	-7
C[C@@H]1CN([C@@H](C)CO)C(=O)Cc2cc(NS(=O)(=O)c3ccc(Cl)cc3)ccc2O[C@H]1CN(C)Cc1ccc2c(c1)OCO2	nt	-1	nt
O=C(N/N=C/c1cc(Cl)cc(Cl)c1O)c1ccccn1	71*	-3	-63
C[C@H]1CN([C@@H](C)CO)C(=O)Cc2cc(NS(=O)(=O)c3cccs3)ccc2O[C@@H]1CN(C)S(=O)(=O)c1ccccc1	-19	-1	-5
COc1ccc(CN(C)C[C@@H]2OCCCC[C@@H](C)Oc3ccc(NC(=O)Nc4ccc(C(F)(F)F)cc4)cc3C(=O)N([C@H](C)CO)C[C@@H]2C)cc1	63*	nt	-32
C[C@@H]1CCCCO[C@@H](CN(C)Cc2ccc(C(F)(F)F)cc2)[C@@H](C)CN([C@H](C)CO)C(=O)c2cc(NS(=O)(=O)c3ccc(Cl)cc3)ccc2O1	63*	nt	-24
C[C@@H]1CN([C@@H](C)CO)C(=O)c2cc(NC(=O)Nc3cccc4ccccc34)ccc2O[C@H]1CN(C)Cc1ccccc1	?	nt	-15
COc1ccc(/C=N/NC(=O)CCCCCC(=O)NO)cc1O	nt	-1	nt
C[C@H](CO)N1C[C@H](C)[C@H](CN(C)Cc2ccc(Oc3ccccc3)cc2)Oc2c(NS(=O)(=O)c3ccccc3)cccc2C1=O	22	-2	-44
C[C@@H]1CN([C@@H](C)CO)C(=O)Cc2cc(NC(=O)Nc3ccc(C(F)(F)F)cc3)ccc2O[C@@H]1CN(C)Cc1ccc2c(c1)OCO2	58*	nt	-35
C[C@@H]1CCCCO[C@@H](CN(C)Cc2ccc(C(=O)Nc3ccccc3N)cc2)[C@@H](C)CN([C@H](C)CO)C(=O)c2cc(NS(C)(=O)=O)ccc2O1	56*	0	-15
COc1ccc(CN(C)C[C@H]2Oc3ccc(NC(=O)Nc4ccc(C(F)(F)F)cc4)cc3CC(=O)N([C@H](C)CO)C[C@H]2C)cc1	74*	1	-14
O=C(N/N=C/c1ccc2ccccc2c1)c1ccccn1	-7	-9	1
O=C(CCCCCCC(=O)Nc1ccccc1O)N/N=C/c1cc(Cl)cc(Cl)c1O	27	1	2
Cc1ccc(S(=O)(=O)N(C)C[C@H]2Oc3ccc(NC(=O)Nc4ccc(C(F)(F)F)cc4)cc3CC(=O)N([C@@H](C)CO)C[C@H]2C)cc1	58*	1	-36
CC(/C=C/C(=O)NO)=C\c1cccc(OCc2ccc(-c3ccncc3)cc2)c1	nt	0	nt
COc1ccc(NC(=O)Nc2ccc3c(c2)C(=O)N([C@H](C)CO)C[C@H](C)[C@H](CN(C)C(=O)Nc2ccc(C(F)(F)F)cc2)OCCCC[C@H](C)O3)cc1	nt	1	nt
O=C(O)CCCCCCC(=O)N/N=C/c1ccccc1O	-16	1	-5
Cc1ccc(S(=O)(=O)Nc2ccc3c(c2)CC(=O)N([C@H](C)CO)C[C@@H](C)[C@H](CN(C)Cc2ccc(Cl)c(Cl)c2)O3)cc1	65*	nt	2
C[C@H](CO)N1C[C@H](C)[C@@H](CN(C)Cc2ccc(Oc3ccccc3)cc2)Oc2c(NS(=O)(=O)c3ccc(Cl)cc3)cccc2C1=O	65*	nt	-15
C[C@@H]1CCCCO[C@H](CN(C)C(=O)Nc2ccc(C(F)(F)F)cc2)[C@H](C)CN([C@H](C)CO)C(=O)c2cc(NC(=O)C3CCCCC3)ccc2O1	nt	-1	nt
SMILES	T cruzi intra	A1 apoptosis 2	INS-1E rescue
C[C@@H]1CN([C@H](C)CO)C(=O)Cc2cc(NC(=O)Nc3ccc(C(F)(F)F)cc3)ccc2O[C@@H]1CN(C)C(=O)NC1CCCCC1	-22	0	-3
C[C@H]1CN([C@@H](C)CO)C(=O)c2cc(NC(=O)CCCN(C)C)ccc2O[C@@H]1CN(C)C(=O)NC1CCCCC1	-12	nt	6
O=C(N/N=C/c1ccc(OCCO)cc1)c1ccccc1O	-1	-6	-11
COC(=O)CCCCCCC(=O)N/N=C/c1ccc(OC)c(O)c1	3	-1	9
O=C(N/N=C/c1ccc(O)c2ccccc12)c1ccccc1O	-16	-7	-19
COC(=O)CCCCCCC(=O)N/N=C/c1ccc([N+](=O)[O-])c(O)c1	9	0	-2
COC(=O)CCCCCCC(=O)N/N=C/c1cccc(O)c1O	41	1	-17
O=C(CCCCCCC(=O)N/N=C\c1cccc(Br)c1)NO	-21	nt	68*
C[C@H]1CCCCO[C@@H](CN(C)C(=O)C2CCCCC2)[C@@H](C)CN([C@@H](C)CO)C(=O)c2cc(NC(=O)Nc3ccc(C(F)(F)F)cc3)ccc2O1	nt	1	nt
C[C@H](CO)N1C[C@H](C)[C@H](CN(C)Cc2ccc(F)cc2)Oc2ncc(-c3cc4ccccc4o3)cc2C1=O	78*	-1	nt
C[C@@H]1CN([C@@H](C)CO)C(=O)Cc2cc(NS(=O)(=O)c3ccc(F)cc3)ccc2O[C@@H]1CN(C)Cc1ccccc1	40	nt	-8
C[C@H]1CN([C@@H](C)CO)C(=O)Cc2cc(N(C)C)ccc2O[C@@H]1CN(C)Cc1ccccc1	58*	1	-6
C[C@@H]1CCCCO[C@@H](CN(C)C(=O)Nc2ccc(C(F)(F)F)cc2)[C@H](C)CN([C@@H](C)CO)C(=O)c2cc(NS(=O)(=O)c3ccc(F)cc3)ccc2O1	nt	0	nt
C[C@@H]1CN([C@H](C)CO)C(=O)Cc2cc(NS(=O)(=O)c3ccccc3)ccc2O[C@H]1CN(C)Cc1ccc(Oc2ccccc2)cc1	40	nt	-19
C[C@H]1CN([C@@H](C)CO)C(=O)Cc2cc(NC(=O)Nc3cccc4ccccc34)ccc2O[C@@H]1CN(C)Cc1ccc(Cl)c(Cl)c1	60*	nt	-22
C[C@H]1CN([C@@H](C)CO)C(=O)c2cccc(NC(=O)NC3CCCCC3)c2O[C@@H]1CN(C)Cc1ccc(-c2ccccc2)cc1	36	0	-10
C[C@H](CO)N1C[C@H](C)[C@H](CN(C)Cc2ccc(C(F)(F)F)cc2)Oc2ccc(NC(=O)Nc3ccccc3)cc2CC1=O	26	0	-15
O=C1c2ccccc2C(=O)N1[C@@H]1CCN(Cc2cccc(OCCO)c2)C1	nt	-1	nt
C[C@H]1CN([C@@H](C)CO)C(=O)Cc2cc(NS(=O)(=O)c3ccc(Cl)cc3)ccc2O[C@@H]1CN(C)Cc1ccncc1	-27	0	14
